{"source": "ChEMBL document CHEMBL4261487", "about": "“Small structural changes of the imidazopyridine diacylglycerol acyltransferase 2 (DGAT2) inhibitors produce an improved safety profile” (Medchemcomm, 2017)", "key": {"[1]": {"target": "T1, Diacylglycerol O-acyltransferase 1 (Homo sapiens, UniProt O75907)", "T1 sequence (O75907 whole entry)": "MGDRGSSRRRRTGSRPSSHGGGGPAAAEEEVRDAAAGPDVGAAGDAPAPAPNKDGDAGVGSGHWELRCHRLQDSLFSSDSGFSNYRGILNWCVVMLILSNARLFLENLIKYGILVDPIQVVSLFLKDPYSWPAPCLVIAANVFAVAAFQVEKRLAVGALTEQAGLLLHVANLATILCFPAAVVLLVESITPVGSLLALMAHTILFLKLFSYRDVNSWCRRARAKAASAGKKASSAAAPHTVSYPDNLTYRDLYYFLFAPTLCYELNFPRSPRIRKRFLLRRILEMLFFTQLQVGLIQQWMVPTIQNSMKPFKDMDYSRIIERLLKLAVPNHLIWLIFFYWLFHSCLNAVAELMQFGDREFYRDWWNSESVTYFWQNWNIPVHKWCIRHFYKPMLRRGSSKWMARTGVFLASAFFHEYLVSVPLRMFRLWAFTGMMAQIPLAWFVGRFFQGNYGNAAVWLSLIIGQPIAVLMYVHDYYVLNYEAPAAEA", "assay": "Inhibition of DGAT1 (unknown origin)"}, "[2]": {"assay": "Apparent intrinsic clearance in dog hepatocytes assessed per million cells", "format": "ADME, cell-based, Canis lupus familiaris, Hepatocyte"}, "[3]": {"assay": "Drug metabolism in human liver microsomes assessed as fraction of UGT-mediated glucuronidation preincubated for 5 mins followed by addition of NADPH regenerating system and measured after 2.5 to 60 mins", "format": "ADME", "outline": "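Fractions of metabolism attributed to CYP oxidation and UGT glucuronidation were derived from human liver microsomal incubations. For the glucuronidation arm, microsomes were supplemented with the UGT cofactor UDP-glucuronic acid.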"}, "[4]": {"assay": "Half life in beagle dog at 5 mg/kg, po", "format": "ADME, organism-based, Canis lupus familiaris", "settings": "in vivo"}, "[5]": {"system": "Canis familiaris", "assay": "Unbound Cmax in beagle dog at 3 mg/kg, po qd administered for 1 month", "format": "ADME, organism-based, Canis lupus familiaris", "settings": "in vivo", "outline": "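One-month dog toxicity study with once-daily oral dosing. Toxicity groups were 2/sex/dose, and unbound peak exposure was taken from toxicokinetic sampling.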"}, "[6]": {"system": "Canis familiaris", "assay": "In vivo inhibition of DGAT2 in beagle dog assessed as coverage of in vitro IC50 for dog DGAT2 at 30 mg/kg, po qd administered for 1 month", "format": "functional, Canis lupus familiaris", "parameters": "scale not given: the % may be the effect or the level left", "outline": "(§1)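 Beagle dogs, once-daily oral dosing for 14 days or 1 month; systemic exposure with sexes combined; coverage is the average % above dog DGAT2 IC50 at steady state over the 24 h dosing interval.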"}, "[7]": {"assay": "Ratio of Cmax in telemetered beagle dog at 50 mg/kg administered via oral gavage measured over 24 hrs to IC50 for in vitro inhibition of dog DGAT2", "format": "organism-based, Canis lupus familiaris", "settings": "in vivo", "outline": "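Telemetered Beagle dogs given single oral doses (5, 25 and 50 mg kg–1), with systolic and diastolic blood pressure and heart rate monitored after dosing. Cmax is related to the dog DGAT2 enzymatic IC50, which is the geometric mean of at least three replicates.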"}, "[8]": {"system": "Canis familiaris", "assay": "Toxicity in telemetered beagle dog assessed as increase in heart rate at 50 mg/kg administered via oral gavage measured up to 9 hrs of post dosing", "format": "organism-based, Canis lupus familiaris", "settings": "in vivo"}, "[9]": {"system": "Canis familiaris", "assay": "Toxicity in telemetered beagle dog assessed as increase in diastolic pressure at 25 mg/kg administered via oral gavage measured during 4 hrs of post dosing", "format": "organism-based, Canis lupus familiaris", "settings": "in vivo"}, "[10]": {"system": "Canis familiaris", "assay": "Toxicity in telemetered beagle dog assessed as increase in diastolic pressure at 50 mg/kg administered via oral gavage measured during 4 hrs of post dosing", "format": "organism-based, Canis lupus familiaris", "settings": "in vivo"}, "[11]": {"system": "Canis familiaris", "assay": "Toxicity in telemetered beagle dog assessed as increase in systolic pressure at 25 mg/kg administered via oral gavage measured during 4 hrs of post dosing", "format": "organism-based, Canis lupus familiaris", "settings": "in vivo"}, "[12]": {"system": "Rattus norvegicus", "assay": "Unbound AUC in Wistar Han IGS rat at 10 mg/kg, po qd administered for 14 days", "format": "ADME, organism-based", "settings": "in vivo, 336 h", "outline": "(§2)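 Wistar Han rats were dosed orally once daily for 14 days (exploratory, 5/sex/dose) or 1 month (toxicity, 10/sex/dose). Toxicokinetic satellite animals (3–4/sex/dose) were used, and steady-state systemic exposure is given as the mean of male and female values combined.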"}, "[13]": {"system": "Rattus norvegicus", "assay": "Toxicity in Wistar Han IGS rat at 10 mg/kg, po qd administered for 14 days", "format": "organism-based", "settings": "in vivo, 336 h", "outline": "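Wistar Han rats, daily oral dosing for 14 days (5/sex/dose) or 1 month (10/sex/dose); microscopic findings reported as incidence by sex, plus organ weights.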"}, "[14]": {"system": "Rattus norvegicus", "assay": "Unbound Cmax in Wistar Han IGS rat at 60 mg/kg, po qd administered for 1 month", "format": "ADME, organism-based", "settings": "in vivo", "outline": "as §2"}, "[15]": {"system": "Rattus norvegicus", "assay": "Unbound AUC in Wistar Han IGS rat at 30 mg/kg, po qd administered for 1 month", "format": "ADME, organism-based", "settings": "in vivo", "outline": "as §2"}, "[16]": {"system": "Rattus norvegicus", "assay": "Unbound AUC in Wistar Han IGS rat at 60 mg/kg, po qd administered for 1 month", "format": "ADME, organism-based", "settings": "in vivo", "outline": "as §2"}, "[17]": {"system": "Canis familiaris", "assay": "Toxicity in telemetered beagle dog assessed as change in left ventricular parameters and activity level at 5 mg/kg administered via oral gavage measured over 24 hrs", "format": "organism-based, Canis lupus familiaris", "settings": "in vivo"}, "[18]": {"system": "Canis familiaris", "assay": "Toxicity in beagle dog at 75 mg/kg, po qd administered for 14 days", "format": "organism-based, Canis lupus familiaris", "settings": "in vivo, 336 h"}, "[19]": {"system": "Canis familiaris", "assay": "Toxicity in telemetered beagle dog assessed as change in ECG intervals at 5 mg/kg administered via oral gavage measured over 24 hrs", "format": "organism-based, Canis lupus familiaris", "settings": "in vivo"}, "[20]": {"system": "Canis familiaris", "assay": "Toxicity in telemetered beagle dog assessed as change in blood pressure at 5 mg/kg administered via oral gavage measured over 24 hrs", "format": "organism-based, Canis lupus familiaris", "settings": "in vivo"}, "[21]": {"system": "Canis familiaris", "assay": "Toxicity in telemetered beagle dog assessed as foamy white salivation at 75 mg/kg administered via oral gavage measured within 4 hrs of dosing", "format": "organism-based, Canis lupus familiaris", "settings": "in vivo"}, "[22]": {"system": "Rattus norvegicus", "assay": "In vivo inhibition of DGAT2 in Wistar Han IGS rat assessed as coverage of in vitro IC50 for rat DGAT2 at 30 mg/kg, po qd administered for 1 month", "format": "functional", "parameters": "scale not given: the % may be the effect or the level left", "outline": "(§3)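 Wistar Han rats, once-daily oral dosing for 14 days (exploratory, 5/sex/dose) or 1 month (10/sex/dose); toxicokinetics in 3–4/sex/dose with sexes combined; coverage is the average % above rat DGAT2 IC50 at steady state over the 24 h dosing interval.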"}, "[23]": {"system": "Rattus norvegicus", "assay": "In vivo inhibition of DGAT2 in Wistar Han IGS rat assessed as coverage of in vitro IC50 for rat DGAT2 at 300 mg/kg, po qd administered for 1 month", "format": "functional", "parameters": "scale not given: the % may be the effect or the level left", "outline": "as §3"}, "[24]": {"system": "Canis familiaris", "assay": "In vivo inhibition of DGAT2 in beagle dog assessed as coverage of in vitro IC50 for dog DGAT2 at 75 mg/kg, po qd administered for 14 days", "format": "functional, Canis lupus familiaris", "parameters": "scale not given: the % may be the effect or the level left", "outline": "as §1"}, "[25]": {"system": "Canis familiaris", "assay": "In vivo inhibition of DGAT2 in beagle dog assessed as coverage of in vitro IC50 for dog DGAT2 at 5 mg/kg, po qd administered for 1 month", "format": "functional, Canis lupus familiaris", "parameters": "scale not given: the % may be the effect or the level left", "outline": "as §1"}, "[26]": {"system": "Canis familiaris", "assay": "In vivo inhibition of DGAT2 in beagle dog assessed as coverage of in vitro IC50 for dog DGAT2 at 50 mg/kg, po qd administered for 1 month", "format": "functional, Canis lupus familiaris", "parameters": "scale not given: the % may be the effect or the level left", "outline": "as §1"}, "[27]": {"system": "Canis familiaris", "assay": "Toxicity in telemetered beagle dog assessed as increase in systolic pressure at 75 mg/kg administered via oral gavage measured over 24 hrs", "format": "organism-based, Canis lupus familiaris", "settings": "in vivo"}, "[28]": {"system": "Canis familiaris", "assay": "Toxicity in telemetered beagle dog assessed as increase in heart rate at 20 mg/kg, iv administered as single bolus dose over 2 mins", "format": "organism-based, Canis lupus familiaris", "settings": "in vivo"}, "[29]": {"system": "Canis familiaris", "assay": "Toxicity in telemetered beagle dog assessed as emesis at 20 mg/kg, iv administered as single bolus dose over 2 mins", "format": "organism-based, Canis lupus familiaris", "settings": "in vivo"}, "[30]": {"system": "Canis familiaris", "assay": "Toxicity in telemetered beagle dog assessed as increase in diastolic pressure at 25 mg/kg administered via oral gavage measured over 24 hrs", "format": "organism-based, Canis lupus familiaris", "settings": "in vivo"}}, "data": [{"molecule": "C[C@@H](c1nc2ccc(N3CCC[C@@H](C(=O)N4CCCC4)C3)nc2[nH]1)n1cc(Cl)cn1", "values": [{"measurement": "IC50", "setting": "[1]", "value": "> 50", "unit": "µM"}, {"measurement": "CLH(app)", "setting": "[2]", "value": 8.4, "unit": "µL/min"}, {"measurement": "Ratio", "setting": "[3]", "value": 0.39}, {"measurement": "half-life", "setting": "[4]", "value": 3, "unit": "h"}, {"measurement": "fCmax", "setting": "[5]", "value": 454, "unit": "nM"}, {"measurement": "Activity", "setting": "[6]", "value": 96, "unit": "%"}, {"measurement": "Ratio", "setting": "[7]", "value": 110}, {"measurement": "Activity", "setting": "[8]", "value": 15, "unit": "bpm"}, {"measurement": "Activity", "setting": "[9]", "value": 5, "unit": "mmHg"}, {"measurement": "Activity", "setting": "[10]", "value": 6, "unit": "mmHg"}, {"measurement": "Activity", "setting": "[11]", "value": 6, "unit": "mmHg"}]}, {"molecule": "CS(=O)(=O)O.O=C([C@@H]1CCCN(c2ccc3nc(C4(n5cc(Cl)cn5)CC4)[nH]c3n2)C1)N1CCCC1", "values": [{"measurement": "fAUC", "setting": "[12]", "value": 1190, "unit": "ng·h/mL"}, {"measurement": "Activity", "setting": "[13]", "value": "Non-Toxic"}, {"measurement": "fCmax", "setting": "[14]", "value": 5.47, "unit": "µM"}, {"measurement": "fAUC", "setting": "[15]", "value": 4630, "unit": "ng·h/mL"}, {"measurement": "fAUC", "setting": "[16]", "value": 22600, "unit": "ng·h/mL"}, {"measurement": "Activity", "setting": "[17]", "value": "Non-Toxic"}, {"measurement": "Activity", "setting": "[18]", "value": "Non-Toxic"}, {"measurement": "Activity", "setting": "[19]", "value": "Non-Toxic"}, {"measurement": "Activity", "setting": "[20]", "value": "Non-Toxic"}, {"measurement": "Activity", "setting": "[21]", "value": "Toxic"}, {"measurement": "Activity", "setting": "[22]", "value": 92, "unit": "%"}, {"measurement": "Activity", "setting": "[23]", "value": ">99", "unit": "%"}, {"measurement": "Activity", "setting": "[24]", "value": 99, "unit": "%"}, {"measurement": "Activity", "setting": "[25]", "value": 87, "unit": "%"}, {"measurement": "Activity", "setting": "[26]", "value": ">99", "unit": "%"}, {"measurement": "Activity", "setting": "[27]", "value": 5, "unit": "mmHg"}, {"measurement": "Activity", "setting": "[28]", "value": 27, "unit": "bpm"}, {"measurement": "Activity", "setting": "[29]", "value": "Non-Toxic"}, {"measurement": "Activity", "setting": "[30]", "value": "Non-Toxic"}]}]}
